pIC50, pKd: −log10 of the molar value. Like-named read-outs stand apart in the source and are kept apart here.
Key:
[1] = cited from earlier work
[2] = tested on: TH positive neurons in the SNpc; settings: intraperitoneal injection; cited from earlier work
347 kinases = experiment: Ambit kinase panel screen; type: binding; settings: 3 μM
KIT = KIT (Homo sapiens, UniProt P10721); experiment: Ambit kinase panel screen, KIT; type: binding; settings: suggested from Ambit panel at 3 μM
KIT V559D = KIT V559D (Homo sapiens, UniProt P10721, V559D); experiment: Ambit kinase panel screen, KIT V559D; type: binding; settings: suggested from Ambit panel at 3 μM
PDGFR-β = PDGFR-β (Homo sapiens, UniProt P09619); experiment: Ambit kinase panel screen, PDGFR-β; type: binding; settings: suggested from Ambit panel at 3 μM
TYK2 = TYK2 (Homo sapiens, UniProt P29597); experiment: Ambit kinase panel screen, TYK2; type: binding; settings: suggested from Ambit panel at 3 μM
[3] = biological target: Leucine Rich repeat Kinase 2 (LRRK2) (Homo sapiens, UniProt Q5S007); experiment: LRRK2 inhibition; type: biochemical; settings: up to 10 μM
G2019S LRRK2 = G2019S LRRK2 (Homo sapiens, UniProt Q5S007, G2019S); experiment: G2019S LRRK2 inhibition; type: biochemical; settings: up to 10 μM
CYP P450 1A2 = CYP P450 1A2 (Homo sapiens, UniProt P05177); experiment: P450 inhibition 1A2; type: in vitro ADME; settings: read-out: IC50 CYP450 1A2
CYP P450 2A6 = CYP P450 2A6 (Homo sapiens, UniProt P11509); experiment: P450 inhibition 2A6; type: in vitro ADME; settings: read-out: IC50 CYP450 2A6
CYP P450 2B6 = CYP P450 2B6 (Homo sapiens, UniProt P20813); experiment: P450 inhibition 2B6; type: in vitro ADME; settings: read-out: IC50 CYP450 2B6
CYP P450 2C8 = CYP P450 2C8 (Homo sapiens, UniProt P10632); experiment: P450 inhibition 2C8; type: in vitro ADME; settings: read-out: IC50 CYP450 2C8
CYP P450 2D6 = CYP P450 2D6 (Homo sapiens, UniProt P10635); experiment: P450 inhibition 2D6; type: in vitro ADME; settings: read-out: IC50 CYP450 2D6
CYP P450 2E1 = CYP P450 2E1 (Homo sapiens, UniProt P05181); experiment: P450 inhibition 2E1; type: in vitro ADME; settings: read-out: IC50 CYP450 2E1
[4] = biological target: monoamine oxidase A (MAO-A) (Homo sapiens, UniProt P21397); experiment: MAO-A inhibition; type: biochemical; settings: read-out: IC50 MAO-A
[5] = biological target: monoamine oxidase B (MAO-B) (Homo sapiens, UniProt P27338); experiment: MAO-B inhibition; type: biochemical; settings: read-out: IC50 MAO-B
[6] = Microsomal stability, mouse; type: in vitro ADME; settings: mouse liver microsomes
[7] = Microsomal stability, rat; type: in vitro ADME; settings: rat liver microsomes
[8] = Microsomal stability, human; type: in vitro ADME; settings: human liver microsomes
[9] = Plasma protein binding, mouse; type: in vitro ADME
[10] = Plasma protein binding, rat; type: in vitro ADME
[11] = Plasma protein binding, monkey; type: in vitro ADME
[12] = Plasma protein binding, human; type: in vitro ADME
Rat pharmacokinetics = type: in vivo, Sprague-Dawley rats; settings: rats
Procedure, shortened: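 Sprague-Dawley rats (n = 3) were dosed 1 mg/kg i.v. or 2 mg/kg by oral gavage. Blood was drawn into EDTA at 5, 15 and 30 min and at 1, 2, 4, 6 and 8 h. Plasma proteins were precipitated with acetonitrile and the test compound quantified by LC-MS/MS. Noncompartmental analysis gave CL, oral bioavailability, Cmax, AUC, t1/2 and Vd.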

[13] = tested on: primary mesencephalic dopaminergic neurons exposed to MPP+; type: cell-based, Sprague Dawley rat; settings: for neuroprotective effect (TH-positive neurons): 10 μM MPP+ for 48 hr
Procedure, shortened: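 Ventral mesencephalon from E14 Sprague-Dawley rat embryos was trypsinised (0.25%, 5 min, 37 °C) and triturated. Cells were plated at 200 000/well on poly-D-lysine/laminin in DMEM/10% HIFBS, then switched after 2 h to SATO selection medium for 5 days with daily changes. Test compound (10–1000 nM) was added 15 min before 10 μM MPP+, with 48 h at 37 °C/5% CO2. Cells were fixed in 4% PFA and TH+ neurons counted blinded. Four wells per concentration, three biological replicates; one-way ANOVA.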

[14] = Mouse brain penetration time course; type: in vivo, C57Bl6 mice; settings: mice, single oral dose 30 mg/kg
P-glycoprotein (PGP) = P-glycoprotein (PGP) (Homo sapiens, UniProt P08183); experiment: P-glycoprotein substrate assessment; type: in vitro ADME
[15] = tested on: c-jun phosphorylation in ventral midbrain; experiment: Western blot for phospho-c-jun after MPTP; type: in vivo, C57BL/6J mice; settings: MPTP-treated mice, 20 mg/kg oral
Procedure, shortened: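 Mice received the test compound orally 30 min before the first i.p. MPTP-HCl dose and were killed 7 h after that dose; two saline, three MPTP and two MPTP+compound mice. Ventral midbrain was dissected and lysed, and 30 μg nuclear-fraction protein was immunoblotted for phospho-c-jun.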

[16] = tested on: p-c-jun in TH-positive neurons of the SNpc; experiment: Immunohistochemistry for TH and p-c-jun after MPTP; type: in vivo, C57BL/6J mice; settings: single oral dose 30 mg/kg, seven hr
Procedure, shortened: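 The test compound was given orally 30 min before repeated i.p. MPTP-HCl (2 h intervals) to male C57BL/6J mice, which were killed 7 h after the first MPTP dose; three mice per group. 16 μm SN sections (bregma −3.0) were incubated overnight at 4 °C with sheep anti-TH (1:50) and rabbit anti-p-c-jun Ser73 (1:100), then 2 h with Alexa 594/488 secondaries (1:500). DAPI was used for normalisation. TH+ neurons with nuclear p-c-jun were counted.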

[17] = tested on: p-c-jun in substantia nigra tissue lysate; experiment: ELISA for p-c-jun target modulation after MPTP; type: in vivo, C57BL/6J mice; settings: MPTP-treated mice
Procedure, shortened: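 Male C57BL/6J mice (11 weeks, 25–30 g) got the test compound orally 30 min before the first of repeated i.p. MPTP-HCl doses given at 2 h intervals, and were killed 7 h after the first MPTP dose. SN nuclear extracts were made with protease and phosphatase inhibitors and protein was measured by BCA. Phospho-c-jun Ser63 in 30 μg protein was read by ELISA in duplicate against a recombinant p-c-jun standard curve. Groups were compared by two-tailed unpaired t test.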

[18] = tested on: striatal catecholamine levels; experiment: Striatal dopamine, DOPAC and HVA levels after MPTP; type: in vivo, C57BL/6J mice; settings: MPTP-treated mice, 30 mg/kg, 7 days
CYP P450 2C9 = CYP P450 2C9 (Homo sapiens, UniProt P11712); settings: read-out: IC50 CYP450 2C9
CYP P450 2C19 = CYP P450 2C19 (Homo sapiens, UniProt P33261); settings: read-out: IC50 CYP450 2C19
CYP P450 3A4 = CYP P450 3A4 (Homo sapiens, UniProt P08684); settings: read-out: IC50 CYP450 3A4
[19] = cited from earlier work; remark: listed apart in the source

CYP P450 2C19, sequence (P33261 whole entry): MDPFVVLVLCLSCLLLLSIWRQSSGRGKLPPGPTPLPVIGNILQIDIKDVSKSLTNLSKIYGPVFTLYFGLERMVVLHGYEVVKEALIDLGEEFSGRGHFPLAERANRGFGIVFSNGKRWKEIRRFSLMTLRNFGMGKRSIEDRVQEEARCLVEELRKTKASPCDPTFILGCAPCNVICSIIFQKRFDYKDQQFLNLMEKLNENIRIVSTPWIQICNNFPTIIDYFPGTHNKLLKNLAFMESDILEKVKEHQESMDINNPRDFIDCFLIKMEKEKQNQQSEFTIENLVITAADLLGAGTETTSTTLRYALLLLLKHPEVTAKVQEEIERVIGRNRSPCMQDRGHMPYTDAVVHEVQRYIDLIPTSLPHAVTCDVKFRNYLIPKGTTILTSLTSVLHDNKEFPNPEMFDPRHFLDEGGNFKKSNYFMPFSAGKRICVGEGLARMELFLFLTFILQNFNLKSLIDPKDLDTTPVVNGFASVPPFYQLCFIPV
G2019S LRRK2, sequence (Q5S007 whole entry G2019S): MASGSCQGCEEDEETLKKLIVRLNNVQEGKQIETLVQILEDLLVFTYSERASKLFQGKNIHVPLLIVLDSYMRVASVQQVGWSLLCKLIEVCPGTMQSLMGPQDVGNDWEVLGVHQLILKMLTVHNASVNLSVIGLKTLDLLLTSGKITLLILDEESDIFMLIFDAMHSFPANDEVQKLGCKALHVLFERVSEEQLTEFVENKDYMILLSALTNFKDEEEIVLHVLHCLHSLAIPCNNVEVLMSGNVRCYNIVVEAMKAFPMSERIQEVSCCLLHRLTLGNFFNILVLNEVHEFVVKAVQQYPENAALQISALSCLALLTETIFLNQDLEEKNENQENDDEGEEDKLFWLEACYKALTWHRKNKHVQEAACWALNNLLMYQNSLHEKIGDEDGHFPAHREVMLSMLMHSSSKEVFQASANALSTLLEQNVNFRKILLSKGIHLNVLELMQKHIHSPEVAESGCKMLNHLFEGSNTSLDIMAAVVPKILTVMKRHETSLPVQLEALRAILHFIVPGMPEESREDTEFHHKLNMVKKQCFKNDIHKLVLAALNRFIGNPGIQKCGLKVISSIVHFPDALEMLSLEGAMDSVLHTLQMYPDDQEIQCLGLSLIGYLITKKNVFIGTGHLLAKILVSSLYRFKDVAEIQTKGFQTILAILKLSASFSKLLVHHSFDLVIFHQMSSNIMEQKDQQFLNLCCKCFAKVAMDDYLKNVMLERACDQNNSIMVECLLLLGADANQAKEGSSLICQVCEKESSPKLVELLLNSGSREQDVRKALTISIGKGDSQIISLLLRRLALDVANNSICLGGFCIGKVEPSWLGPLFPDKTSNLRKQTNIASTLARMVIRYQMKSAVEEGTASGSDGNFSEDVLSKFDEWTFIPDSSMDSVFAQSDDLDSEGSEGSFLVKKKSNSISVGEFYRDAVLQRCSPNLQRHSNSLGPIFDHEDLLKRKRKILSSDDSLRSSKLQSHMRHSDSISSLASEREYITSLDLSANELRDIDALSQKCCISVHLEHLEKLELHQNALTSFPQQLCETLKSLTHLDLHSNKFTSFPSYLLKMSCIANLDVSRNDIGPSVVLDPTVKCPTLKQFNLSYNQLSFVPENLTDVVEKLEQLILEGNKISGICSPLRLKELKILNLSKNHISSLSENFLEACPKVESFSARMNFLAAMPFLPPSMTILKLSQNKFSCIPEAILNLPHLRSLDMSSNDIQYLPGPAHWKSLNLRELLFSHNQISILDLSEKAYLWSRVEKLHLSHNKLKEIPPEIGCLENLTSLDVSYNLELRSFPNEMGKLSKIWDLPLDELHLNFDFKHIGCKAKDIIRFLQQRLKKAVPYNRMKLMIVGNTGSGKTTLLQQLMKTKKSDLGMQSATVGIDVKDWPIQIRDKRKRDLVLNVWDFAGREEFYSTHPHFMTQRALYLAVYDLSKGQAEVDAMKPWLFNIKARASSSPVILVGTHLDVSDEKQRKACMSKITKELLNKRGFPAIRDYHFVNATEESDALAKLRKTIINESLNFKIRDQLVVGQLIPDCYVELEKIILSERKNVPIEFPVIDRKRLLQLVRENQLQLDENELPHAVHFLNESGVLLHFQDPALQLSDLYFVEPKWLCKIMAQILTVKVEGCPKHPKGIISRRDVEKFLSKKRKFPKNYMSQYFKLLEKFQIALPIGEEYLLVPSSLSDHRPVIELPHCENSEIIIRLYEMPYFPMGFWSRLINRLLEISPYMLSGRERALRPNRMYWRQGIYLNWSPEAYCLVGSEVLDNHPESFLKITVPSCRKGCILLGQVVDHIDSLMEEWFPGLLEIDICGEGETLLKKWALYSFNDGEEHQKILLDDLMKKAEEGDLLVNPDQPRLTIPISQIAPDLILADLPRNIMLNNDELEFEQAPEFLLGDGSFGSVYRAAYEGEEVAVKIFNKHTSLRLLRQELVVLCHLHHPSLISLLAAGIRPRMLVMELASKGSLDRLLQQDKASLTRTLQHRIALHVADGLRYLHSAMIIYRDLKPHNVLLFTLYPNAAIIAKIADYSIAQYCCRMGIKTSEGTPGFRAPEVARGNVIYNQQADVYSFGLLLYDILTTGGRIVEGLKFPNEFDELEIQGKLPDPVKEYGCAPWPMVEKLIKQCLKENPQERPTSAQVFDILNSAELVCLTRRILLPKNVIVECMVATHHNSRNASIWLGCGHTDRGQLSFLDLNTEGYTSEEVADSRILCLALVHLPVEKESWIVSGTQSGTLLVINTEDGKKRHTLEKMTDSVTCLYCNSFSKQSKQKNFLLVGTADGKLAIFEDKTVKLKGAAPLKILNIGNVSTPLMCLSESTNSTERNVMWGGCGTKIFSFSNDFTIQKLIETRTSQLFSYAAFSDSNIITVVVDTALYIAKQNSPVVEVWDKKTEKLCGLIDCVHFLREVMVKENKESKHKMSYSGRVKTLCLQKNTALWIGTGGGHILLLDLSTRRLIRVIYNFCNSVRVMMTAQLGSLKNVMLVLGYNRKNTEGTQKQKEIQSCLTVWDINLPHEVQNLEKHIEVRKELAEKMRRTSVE
CYP P450 2A6, sequence (P11509 whole entry): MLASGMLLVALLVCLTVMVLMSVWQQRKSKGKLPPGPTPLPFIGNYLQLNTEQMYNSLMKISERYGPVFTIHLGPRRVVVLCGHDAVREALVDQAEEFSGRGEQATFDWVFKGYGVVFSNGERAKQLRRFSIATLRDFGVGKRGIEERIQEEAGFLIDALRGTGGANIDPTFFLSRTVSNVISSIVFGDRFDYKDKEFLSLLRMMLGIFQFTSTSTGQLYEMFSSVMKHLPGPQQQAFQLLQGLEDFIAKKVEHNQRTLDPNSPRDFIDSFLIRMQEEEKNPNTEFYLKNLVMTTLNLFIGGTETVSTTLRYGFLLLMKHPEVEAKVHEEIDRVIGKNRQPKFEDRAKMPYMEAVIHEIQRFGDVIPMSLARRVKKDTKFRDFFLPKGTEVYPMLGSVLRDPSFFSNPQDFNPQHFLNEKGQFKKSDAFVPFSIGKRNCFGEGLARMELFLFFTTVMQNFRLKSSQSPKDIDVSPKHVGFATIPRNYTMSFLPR
CYP P450 1A2, sequence (P05177 whole entry): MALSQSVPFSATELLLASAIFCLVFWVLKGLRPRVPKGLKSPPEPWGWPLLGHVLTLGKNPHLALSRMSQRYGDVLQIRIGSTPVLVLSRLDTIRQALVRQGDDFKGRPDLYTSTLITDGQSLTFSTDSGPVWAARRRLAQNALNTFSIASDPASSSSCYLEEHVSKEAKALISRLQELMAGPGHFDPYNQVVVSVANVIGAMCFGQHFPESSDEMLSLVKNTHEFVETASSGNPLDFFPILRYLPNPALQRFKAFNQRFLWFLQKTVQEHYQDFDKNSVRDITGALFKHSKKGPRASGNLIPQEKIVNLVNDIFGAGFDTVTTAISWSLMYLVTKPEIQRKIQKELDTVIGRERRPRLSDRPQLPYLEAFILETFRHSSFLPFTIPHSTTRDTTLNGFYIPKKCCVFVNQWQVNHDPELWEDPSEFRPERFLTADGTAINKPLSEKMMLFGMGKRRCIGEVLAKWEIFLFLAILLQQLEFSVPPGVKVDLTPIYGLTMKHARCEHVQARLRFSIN
KIT, sequence (P10721 26-976): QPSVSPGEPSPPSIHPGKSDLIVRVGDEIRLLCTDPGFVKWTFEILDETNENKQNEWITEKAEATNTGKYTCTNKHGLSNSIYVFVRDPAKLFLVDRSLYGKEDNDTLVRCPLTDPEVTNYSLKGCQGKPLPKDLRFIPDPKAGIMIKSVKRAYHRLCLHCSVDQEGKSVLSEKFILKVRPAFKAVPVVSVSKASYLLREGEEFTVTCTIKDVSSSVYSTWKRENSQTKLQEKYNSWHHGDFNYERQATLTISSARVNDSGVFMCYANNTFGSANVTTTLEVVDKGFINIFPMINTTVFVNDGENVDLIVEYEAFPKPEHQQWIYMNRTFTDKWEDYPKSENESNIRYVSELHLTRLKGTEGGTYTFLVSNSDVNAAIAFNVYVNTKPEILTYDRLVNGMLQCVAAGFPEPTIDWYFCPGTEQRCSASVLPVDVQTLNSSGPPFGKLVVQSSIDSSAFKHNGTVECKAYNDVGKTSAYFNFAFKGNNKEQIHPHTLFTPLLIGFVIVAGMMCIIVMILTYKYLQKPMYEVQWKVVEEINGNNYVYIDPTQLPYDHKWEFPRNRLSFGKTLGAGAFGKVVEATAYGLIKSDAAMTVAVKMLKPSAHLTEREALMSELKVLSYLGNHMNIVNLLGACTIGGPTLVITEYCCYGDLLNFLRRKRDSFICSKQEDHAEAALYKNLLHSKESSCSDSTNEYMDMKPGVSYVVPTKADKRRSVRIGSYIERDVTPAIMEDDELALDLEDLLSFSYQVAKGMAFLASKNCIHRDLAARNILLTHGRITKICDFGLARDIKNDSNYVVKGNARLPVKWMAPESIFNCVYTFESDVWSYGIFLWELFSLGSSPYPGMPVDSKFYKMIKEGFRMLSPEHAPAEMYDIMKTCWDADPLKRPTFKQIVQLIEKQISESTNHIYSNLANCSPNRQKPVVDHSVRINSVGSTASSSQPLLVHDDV
KIT V559D, sequence (P10721 26-976 V559D): as the sequence (P10721 26-976) above, with V534D counted along it
Leucine Rich repeat Kinase 2 (LRRK2), sequence (Q5S007 whole entry): as the sequence (Q5S007 whole entry G2019S) above, with S2019G counted along it

With `N[C@@H](Cc1ccc(O)c(O)c1)C(=O)O` [L-DOPA, levodopa] as the compound, how does the initial response rates [1] read?
Its initial response rates is about 90%.

With `Oc1c2ccccc2c2c3c(cccc13)N=N2` [SP600125] as the compound, how does the “protection in the chronic MPTP mouse model” value [2] read?
Its value is “protective”.

With `Cc1ccc(-c2ncn(-c3ccc(Nc4nccc(-c5cccc(N6CCOCC6)c5)n4)cc3)n2)cn1` [SR-3306] as the compound, how does the “number of kinases with any hit” value (347 kinases) read?
The value was 35 out of the 347.

What about the pKd (KIT) of the same compound?
The pKd was over 6.00.

And the pKd (KIT V559D)?
Its pKd is over 6.00.

What about the pKd (PDGFR-β) of the same compound?
The pKd was over 6.00.

What about the pKd (TYK2) of the same compound?
Its pKd is over 6.00.

What about the “inhibition of LRRK2” value [3] of the same compound?
The value was “not inhibited”.

And the “inhibition of G2019S LRRK2” value (G2019S LRRK2)?
The value was “not inhibited”.

What about the pIC50 (CYP P450 1A2) of the same compound?
Its pIC50 is under 4.30.

And the pIC50 (CYP P450 2A6)?
The pIC50 was under 4.30.

What about the pIC50 (CYP P450 2B6) of the same compound?
Its pIC50 is under 4.30.

And the pIC50 (CYP P450 2C8)?
The pIC50 was under 4.30.

What about the pIC50 (CYP P450 2D6) of the same compound?
The pIC50 was under 4.30.

And the pIC50 (CYP P450 2E1)?
The pIC50 was under 4.30.

What about the pIC50 [4] of the same compound?
Its pIC50 is under 4.30.

What about the pIC50 [5] of the same compound?
Its pIC50 is under 4.30.

What about the microsomal stability [6] of the same compound?
Its microsomal stability is 26 min.

What about the microsomal stability [7] of the same compound?
The microsomal stability was 30 min.

What about the microsomal stability [8] of the same compound?
Its microsomal stability is 28 min.

What about the plasma protein binding [9] of the same compound?
Its plasma protein binding is 86%.

And the plasma protein binding [10]?
Its plasma protein binding is 97%.

And the plasma protein binding [11]?
The plasma protein binding was 96%.

What about the plasma protein binding [12] of the same compound?
The plasma protein binding was 88%.

And the clearance rate (Rat pharmacokinetics; 1 mg/kg i.v.)?
The clearance rate was 14 mL/min/kg.

What about the “oral bioavailability (%F)” value (Rat pharmacokinetics; 2 mg/kg p.o. vs 1 mg/kg i.v.) of the same compound?
Its value is 31%.

And the “neuroprotective effect (TH-positive neurons)” value ([13]; 300 nM)?
Its value is “greater than 90%”.

And the “effect on number of TH-positive neurons, compound alone” value ([13]; 1000 nM in the absence of MPP+)?
Its value is “no effect compared to control”.

What about the “neuroprotective effect (TH-positive neurons)” value ([13]; 1000 nM) of the same compound?
Its value is “greater than 90%”.

What about the brain concentration ([14]; 4 hr) of the same compound?
Its brain concentration is 3000 nM.

What about the “brain concentration above the >90% neuroprotective concentration” value ([14]; 8 hr) of the same compound?
The value was 7 fold.

And the brain concentration ([14]; 24 hr)?
Its brain concentration is 230 nM.

What about the “P-glycoprotein (PGP) substrate” value (P-glycoprotein (PGP)) of the same compound?
The value was “not a P-glycoprotein (PGP) substrate”.

What about the “phospho-c-jun signal by Western blot” value [15] of the same compound?
Its value is “decrease in the phospho-c-jun signal”.

What about the “number of p-c-jun positive cells compared to MPTP treated mice” value [16] of the same compound?
Its value is “dramatic decrease (four-fold)”.

What about the “p-c-jun levels in the ventral midbrain by ELISA” value (from here on “p-c-jun levels”) ([17]; 10 mg/kg oral) of the same compound?
The value was “no effect”.

What about the “p-c-jun levels” value ([17]; 20 mg/kg oral, p< 0.01) of the same compound?
The value was “statistically significant reduction”.

What about the “p-c-jun levels” value ([17]; 30 mg/kg oral, p < 0.001) of the same compound?
Its value is “statistically significant reduction”.

And the “protection of striatal DOPAC levels” value [18]?
Its value is “some protection”.

And the “protection of striatal dopamine levels” value [18]?
Its value is “not able to demonstrate protection”.

And the “protection of striatal homovanillic acid (HVA) levels” value [18]?
The value was “not able to demonstrate protection”.

What about the pIC50 (CYP P450 2C9) of the same compound?
The pIC50 was under 4.30.

What about the pIC50 (CYP P450 2C19) of the same compound?
The pIC50 was under 4.30.

What about the pIC50 (CYP P450 3A4) of the same compound?
The pIC50 was under 4.30.

Which neuroprotective disease-modifying effects ([19]; 1 mg) does the source give for `C#CCN[C@@H]1CCc2ccccc21` [rasagiline] here?
Its neuroprotective disease-modifying effects is “possible disease-modifying effects”.

And the neuroprotective disease-modifying effects ([19]; 2 mg dose, 1176 subjects)?
Its neuroprotective disease-modifying effects is “failed to show neuroprotective disease-modifying effects”.
